From ChEMBL document CHEMBL5252642, “Design and synthesis of naturally-inspired SARS-CoV-2 inhibitors” (RSC Med Chem, 2023) come the findings set out here.

Activity calls are given as the source filed them. The rule behind the calls is not given here.

One data set deals with SARS-CoV-2. The data set can be described thus: Antiviral activity against SARS-CoV-2 BetaCoV/France/IDF0372/2020 infected human A549-ACE2 cells assessed as inhibition of viral replication by qRT-PCR analysis. Type of data set: functional, organism-based. To be noted: Severe acute respiratory syndrome coronavirus 2, BetaCoV/France/IDF0372/2020, A549-ACE2.
A short description of data set [1]: Cytotoxicity against human A549-ACE2 cells. Type of data set: toxicity, cell-based. The gist of the method:
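A549-ACE2 cells (2,000/well) were exposed to compounds for 72 h. Viability was read as CellTiter-Glo luminescence. Controls were 0.5% DMSO and 10 µM camptothecin. Values come from triplicate dose-response curves.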

Data set [2] has as its target Replicase polyprotein 1ab (Severe acute respiratory syndrome coronavirus 2, UniProt P0DTD1). The data set can be described thus: (§1) Inhibition of SARS-CoV-2 nsp14 guanine-N7-methyltransferase activity. The gist of the method: (§2)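 Compounds were serially titrated from 8 µM to 2 mM DMSO stocks, giving 5% DMSO final. They were preincubated 2 h at 23 °C with 1.5 nM nsp14 in 20 mM Tris-HCl pH 7.5, 0.25 mM MgCl2, 1 mM TCEP and 0.01% Triton X-100. Then 50 nM RNA and 0.25 µM 3H-SAM were added for 20 min. Radioactivity was read. Tests were in triplicate, with SAH as positive control and curves constrained to 0–100.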

Data set [3] relates to Severe acute respiratory syndrome coronavirus 2. Put plainly: (§3) Inhibition of SARS-CoV-2 N-terminus His tagged nsp10/nsp16 complex expressed in Escherichia coli using [3H]SAM as substrate by scintillation proximity assay. The gist of the method:
(§4)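 Compounds were serially titrated from 8 µM to 2 mM DMSO stocks, giving 5% DMSO final. They were preincubated 2 h at 23 °C with 125 nM nsp10–nsp16 (8:1) in 50 mM Tris-HCl pH 7.5, 1.5 mM MgCl2, 1 mM TCEP and 0.01% Triton X-100. Then 0.8 µM RNA and 2 µM SAM (30% 3H-SAM) were added for 30 min at 23 °C. Radioactivity was read. Tests were in triplicate, with curves constrained to 0–100.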
On the technique in general: In a scintillation proximity assay essentially only radioactivity close to the scintillant gives light.

For data set [4], the target named is Replicase polyprotein 1ab (Severe acute respiratory syndrome coronavirus 2) (UniProt P0DTD1). The description is as §1. The gist of the method:
as §2

Data set [5] in a line: as §3. Also on record: species or system Severe acute respiratory syndrome coronavirus 2. A digest of the protocol:
as §4

As for `Cc1ccc(S(=O)(=O)N2C[C@@]34CN(C(=O)c5cccs5)C[C@@H](O3)[C@H]3[C@@H](Oc5cc(C)nc(N)n5)CC[C@]2(C(C)C)[C@H]34)cc1`, the concentration giving a half-maximal response (EC50) in the data set on SARS-CoV-2 is > 50 µM. Moreover, the CC50 in data set [1] was > 50 µM.
Consider `COc1cc(CN2C[C@H]3O[C@]4(C2)CN(S(=O)(=O)c2ccc(C)cc2)[C@]2(C(C)C)CC[C@H](OCCCN(C)C)[C@H]3[C@H]42)cc(OC)c1`, for which the EC50 in the data set with SARS-CoV-2 came out at 1.4 µM. The same compound gave a CC50 in data set [1] of 7.7 µM. Also, the IC50 in data set [2] was > 100 µM. For the same compound, the inhibition result in data set [3] is “inactive”.
Turning to `Cc1ccc(S(=O)(=O)N2C[C@@]34CN(C(=O)c5ccc(N)cn5)C[C@@H](O3)[C@@H]3[C@H]4[C@@]2(C(C)C)CC[C@@H]3O)cc1`, in the data set with SARS-CoV-2, the EC50 was 37 µM. The CC50 in data set [1] is > 50 µM.
On to `Cc1ccc(S(=O)(=O)N2C[C@@]34CN(Cc5nc6ccccc6s5)C[C@@H](O3)[C@@H]3[C@H]4[C@@]2(C(C)C)CC[C@@H]3O)cc1`, for which the EC50 with SARS-CoV-2 came to 6.6 µM. The CC50 in data set [1] came out at 12 µM.
Turning to `Cc1ccc(S(=O)(=O)N2C[C@@]34CN(Cc5nc6ccccc6s5)C[C@@H](O3)[C@H]3C(=O)CC[C@]2(C(C)C)[C@H]34)cc1`, in the data set with SARS-CoV-2, the EC50 was 5.3 µM. This compound showed a 50% cytotoxic concentration (CC50) in data set [1] of 37 µM.
Take `COc1ccc(CCN2C[C@H]3O[C@]4(C2)CN(S(=O)(=O)c2ccc(C)cc2)[C@]2(C(C)C)C=C[C@H](O)[C@H]3[C@H]42)cc1`: the EC50 with SARS-CoV-2 worked out at 3.7 µM. This compound had a CC50 in data set [1] of 12 µM. Further, the inhibition entry in data set [4] and in data set [3] was “inactive” in each case.
Take `Cc1ccc(S(=O)(=O)N2C[C@@]34CN(CCc5c[nH]c6ccccc56)C[C@@H](O3)[C@@H]3[C@H]4[C@@]2(C(C)C)CC[C@@H]3O)cc1`: in the data set on SARS-CoV-2, the EC50 came to 8.3 µM. Moreover, half-maximal cytotoxicity in data set [1] (CC50) was put at 13 µM.
Take `Cc1ccc(S(=O)(=O)N2C[C@@]34CN(Cc5ccccc5)C[C@@H](O3)[C@H]3[C@@H](Oc5ncccn5)CC[C@]2(C(C)C)[C@H]34)cc1`: in the data set on SARS-CoV-2, the EC50 came to 6.2 µM. The compound also returned a CC50 in data set [1] of 6.3 µM.
For `Cc1ccc(S(=O)(=O)N2C[C@@]34CN(C(=O)c5ccc(F)cc5N)C[C@@H](O3)[C@@H]3[C@H]4[C@@]2(C(C)C)CC[C@@H]3O)cc1`, the EC50 with SARS-CoV-2 was 14 µM. In addition, the CC50 in data set [1] was determined as 20 µM.
The corresponding values for `Cc1ccc(S(=O)(=O)N2C[C@@]34CN(C)C[C@@H](O3)[C@H]3[C@@H](Oc5ncccn5)CC[C@]2(C(C)C)[C@H]34)cc1` are 20 µM and 17 µM.
For the compound `Cc1ccc(S(=O)(=O)N2C[C@@]34CNC[C@@H](O3)[C@H]3C(=O)CC[C@]2(C(C)C)[C@H]34)cc1`, the EC50 in the data set on SARS-CoV-2 was > 50 µM. Further, the CC50 in data set [1] is > 50 µM.
`Cc1ccc(S(=O)(=O)N2C[C@@]34CN(Cc5ccccc5)C[C@@H](O3)[C@H]3C(=O)C=C[C@]2(C(C)C)[C@H]34)cc1`: the EC50 in the data set with SARS-CoV-2 turned out to be 16 µM. This compound had a CC50 in data set [1] of 14 µM.
Take `CNC(=O)N1C[C@H]2O[C@]3(C1)CN(S(=O)(=O)c1ccc(C)cc1)[C@]1(C(C)C)CC[C@H](O)[C@H]2[C@H]31`: the EC50 with SARS-CoV-2 is > 50 µM. Moreover, the CC50 in data set [1] is > 50 µM.
`COc1ccc(CCN2C[C@H]3O[C@]4(C2)CN(S(=O)(=O)c2ccc(C)cc2)[C@]2(C(C)C)C=C[C@H](Oc5ncccn5)[C@H]3[C@H]42)cc1`: the 50% effective concentration (EC50) in the data set with SARS-CoV-2 was > 50 µM.
On to `COc1cc(CN2C[C@H]3O[C@]4(C2)CN(S(=O)(=O)c2ccc(C)cc2)[C@]2(C(C)C)CC[C@H](O)[C@H]3[C@H]42)cc(OC)c1`, for which the EC50 in the data set on SARS-CoV-2 was 5.6 µM. In addition, the CC50 in data set [1] came out at 13 µM.
In the case of `Nc1ncnc2c1ncn2[C@@H]1O[C@H](CSCC[C@H](N)C(=O)O)[C@@H](O)[C@H]1O` [S-ADENOSYLHOMOCYSTEINE], the IC50 in data set [2] amounted to 0.22 µM; in data set [5] it was 3.9 µM.
On to `Cc1ccc(S(=O)(=O)N2C[C@@]34CN(C(=O)c5cccs5)C[C@@H](O3)[C@@H]3[C@H]4[C@@]2(C(C)C)CC[C@@H]3O)cc1`, for which the EC50 in the data set with SARS-CoV-2 was 16 µM. Also, in data set [1], the CC50 was > 50 µM.
Turning to `Cc1ccc(S(=O)(=O)N2C[C@@]34CN(Cc5ccccc5)C[C@@H](O3)[C@H]3C(=O)CC[C@]2(C(C)C)[C@H]34)cc1`, the EC50 with SARS-CoV-2 was determined as 8.4 µM. The compound also had a CC50 in data set [1] of 5.8 µM.
For the compound `Cc1ccc(S(=O)(=O)N2C[C@@]34CN(C(=O)C5CC5)C[C@@H](O3)[C@H]3[C@@H](Oc5ncccn5)CC[C@]2(C(C)C)[C@H]34)cc1`, in the data set on SARS-CoV-2, the EC50 was > 40 µM. Also, the CC50 in data set [1] was > 50 µM.
`COCn1ccc(N2C[C@H]3O[C@]4(C2)CN(S(=O)(=O)c2ccc(C)cc2)[C@]2(C(C)C)CC[C@H](O)[C@H]3[C@H]42)nc1=O`: the EC50 with SARS-CoV-2 is > 17 µM. In addition, the CC50 in data set [1] was > 50 µM.
`Cc1ccc(S(=O)(=O)N2C[C@@]34CN(Cc5ccccc5)C[C@@H](O3)[C@@H]3[C@H]4[C@@]2(C(C)C)C=C[C@@H]3O)cc1`: in the data set with SARS-CoV-2, the EC50 amounted to 17 µM. Also, the CC50 in data set [1] is > 50 µM.
Take `COc1ccc(CCN2C[C@H]3O[C@]4(C2)CN(S(=O)(=O)c2ccc(C)cc2)[C@]2(C(C)C)C=CC(=O)[C@H]3[C@H]42)cc1`: the EC50 with SARS-CoV-2 came to 13 µM. Moreover, in data set [1], the CC50 came to 6.6 µM.
The like results for `Cc1ccc(S(=O)(=O)N2C[C@@]34CN(C)C[C@@H](O3)[C@H]3C(=O)CC[C@]2(C(C)C)[C@H]34)cc1` were, in that order, > 50 µM and > 50 µM.

For orientation: EC50 means the concentration giving half of the maximal effect. The CC50 is the concentration that lowers cell viability or growth by half. High values mean better tolerance by the cells, low ones harm at low concentration. Usually IC50 stands for the concentration that inhibits the measured activity by half. Low readings indicate inhibition by little substance, high ones a need for much substance.
